Assay results from ChEMBL document CHEMBL4823260, “From High-Throughput Screening to Target Validation: Benzo[d]isothiazoles as Potent and Selective Agonists of Human Transient Receptor Potential Cation Channel Subfamily M Member 5 Possessing In Vivo Gastrointestinal Prokinetic Activity in Rodents” (J Med Chem, 2021).
pEC50: −log10 of the molar value. In brackets after ≈: the same amount, converted by molar mass.

Columns and labels:
[1] = target: T1, Transient receptor potential cation channel subfamily M member 5 (Homo sapiens, UniProt Q9NZQ8); assay: Agonist activity at human TRPM5 expressed in CHO-K1 cells maintained at 80 mV final holding potential by syncroPatch assay; type: cell-based
T1 sequence (Q9NZQ8 whole entry): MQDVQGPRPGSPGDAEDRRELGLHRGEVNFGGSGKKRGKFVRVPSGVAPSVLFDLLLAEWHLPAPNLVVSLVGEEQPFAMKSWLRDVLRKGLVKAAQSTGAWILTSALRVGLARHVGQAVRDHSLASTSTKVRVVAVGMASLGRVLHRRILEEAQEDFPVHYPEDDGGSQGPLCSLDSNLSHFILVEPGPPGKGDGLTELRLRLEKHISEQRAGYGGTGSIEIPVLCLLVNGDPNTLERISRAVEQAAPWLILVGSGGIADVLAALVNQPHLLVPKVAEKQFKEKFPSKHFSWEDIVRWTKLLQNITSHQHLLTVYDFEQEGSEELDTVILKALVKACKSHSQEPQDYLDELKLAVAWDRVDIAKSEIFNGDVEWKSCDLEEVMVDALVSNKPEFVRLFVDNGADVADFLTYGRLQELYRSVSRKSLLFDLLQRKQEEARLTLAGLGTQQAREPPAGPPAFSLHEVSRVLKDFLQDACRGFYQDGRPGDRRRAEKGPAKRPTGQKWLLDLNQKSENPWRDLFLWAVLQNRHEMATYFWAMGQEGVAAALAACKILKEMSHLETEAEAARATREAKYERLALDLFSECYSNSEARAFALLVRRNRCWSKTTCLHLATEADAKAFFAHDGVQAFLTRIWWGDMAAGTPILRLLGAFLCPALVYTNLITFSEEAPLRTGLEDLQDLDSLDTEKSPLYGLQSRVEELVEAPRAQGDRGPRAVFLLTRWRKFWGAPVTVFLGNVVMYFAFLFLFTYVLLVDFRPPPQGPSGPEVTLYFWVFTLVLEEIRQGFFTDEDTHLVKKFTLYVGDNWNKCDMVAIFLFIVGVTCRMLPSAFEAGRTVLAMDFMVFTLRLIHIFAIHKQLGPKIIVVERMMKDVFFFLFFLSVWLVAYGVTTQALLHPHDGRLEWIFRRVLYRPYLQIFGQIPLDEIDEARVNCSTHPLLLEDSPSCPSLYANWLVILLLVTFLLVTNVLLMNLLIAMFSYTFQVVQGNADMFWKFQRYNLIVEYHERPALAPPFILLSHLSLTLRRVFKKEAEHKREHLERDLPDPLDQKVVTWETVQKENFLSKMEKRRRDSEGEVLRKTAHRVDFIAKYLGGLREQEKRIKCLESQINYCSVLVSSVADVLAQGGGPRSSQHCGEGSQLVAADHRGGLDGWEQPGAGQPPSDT
Outline: (§1)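 SyncroPatch 384 whole-cell recording at rt on CHO-K1 cells stably expressing human or mouse TRPM5. Intracellular solution had 2 mM Na-ATP and 5 μM free Ca2+. Cumulative doses 0.03–31.6 μM in 0.5% DMSO, 150 s each after 180 s vehicle. Current measured at the end of the +80 mV step, normalized to vehicle; pEC50 is the mean of ≥2 independent experiments.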

[2] = target: T1, Transient receptor potential cation channel subfamily M member 5; assay: Agonist activity at human TRPM5 expressed in CHO-K1 cells maintained at 80 mV final holding potential by QPatch HTX assay; type: cell-based
Outline: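 Whole-cell QPatch HTX recording at rt on CHO-K1 cells with stable hTRPM5. Pipette solution HEDTA-buffered to 1 μM free Ca2+, pH 7.2. Cells held at 0 mV; 0.1 Hz protocol with steps to −80/+80 mV and a ramp. Current taken at the end of the first +80 mV step, no leak subtraction. Increase expressed relative to vehicle current (100%).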

[3] = target: Transient receptor potential cation channel subfamily A member 1 (Homo sapiens, UniProt O75762); assay: Agonist activity at human TRPA1 expressed in HEK cells assessed as increase in menthol-induced intracellular calcium level incubated for 2 hrs by FLIPR assay; type: cell-based
Transient receptor potential cation channel subfamily A member 1, sequence (O75762 whole entry): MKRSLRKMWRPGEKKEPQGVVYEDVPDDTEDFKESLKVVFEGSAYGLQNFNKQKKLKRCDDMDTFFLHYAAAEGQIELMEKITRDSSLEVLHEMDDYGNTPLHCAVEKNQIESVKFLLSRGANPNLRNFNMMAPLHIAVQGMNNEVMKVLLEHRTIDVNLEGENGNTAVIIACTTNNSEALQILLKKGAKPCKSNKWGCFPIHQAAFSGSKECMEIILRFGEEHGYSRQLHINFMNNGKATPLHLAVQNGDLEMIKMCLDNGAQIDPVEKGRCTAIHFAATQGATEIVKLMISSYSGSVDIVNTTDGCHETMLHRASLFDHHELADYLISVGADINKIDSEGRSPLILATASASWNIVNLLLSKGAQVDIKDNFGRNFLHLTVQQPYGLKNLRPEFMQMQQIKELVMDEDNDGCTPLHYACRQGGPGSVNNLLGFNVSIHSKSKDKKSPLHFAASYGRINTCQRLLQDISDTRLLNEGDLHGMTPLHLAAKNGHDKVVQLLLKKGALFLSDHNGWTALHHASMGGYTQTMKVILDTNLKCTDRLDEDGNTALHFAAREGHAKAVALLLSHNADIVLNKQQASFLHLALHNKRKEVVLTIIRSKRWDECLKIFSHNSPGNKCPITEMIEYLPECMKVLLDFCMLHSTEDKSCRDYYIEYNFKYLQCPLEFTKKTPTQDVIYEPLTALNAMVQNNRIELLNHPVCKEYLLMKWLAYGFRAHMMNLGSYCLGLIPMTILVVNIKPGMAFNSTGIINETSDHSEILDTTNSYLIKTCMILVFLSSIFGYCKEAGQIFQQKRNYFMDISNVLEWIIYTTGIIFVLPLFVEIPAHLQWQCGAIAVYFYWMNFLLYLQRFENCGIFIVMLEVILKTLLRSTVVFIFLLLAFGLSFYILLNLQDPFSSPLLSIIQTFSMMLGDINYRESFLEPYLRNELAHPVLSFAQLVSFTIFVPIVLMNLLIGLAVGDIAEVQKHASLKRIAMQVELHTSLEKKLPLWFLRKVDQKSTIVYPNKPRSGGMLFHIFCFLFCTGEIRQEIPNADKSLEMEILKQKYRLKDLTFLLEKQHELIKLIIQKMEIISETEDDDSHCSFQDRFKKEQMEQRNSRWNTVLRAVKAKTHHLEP
Outline: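 HEK cells stably expressing hTRPA1, plated at 20,000/well 24 h ahead, loaded with calcium-6 dye plus 2.5 mM probenecid for 2 h at 37 °C. First FLIPR addition: 11-point 1:3 concentration series, read for 5 min, scaled to (−)menthol 1 mM final (100% control); pEC50 fitted. Final DMSO 0.5%; run at 37 °C.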

[4] = target: Transient receptor potential cation channel subfamily V member 4 (Homo sapiens, UniProt Q9HBA0); assay: Agonist activity at human TRPV4 expressed in HEK cells assessed as increase in GSK1016790A-induced intracellular calcium level measured after 1 hr by FLIPR assay; type: cell-based
Transient receptor potential cation channel subfamily V member 4, sequence (Q9HBA0 whole entry): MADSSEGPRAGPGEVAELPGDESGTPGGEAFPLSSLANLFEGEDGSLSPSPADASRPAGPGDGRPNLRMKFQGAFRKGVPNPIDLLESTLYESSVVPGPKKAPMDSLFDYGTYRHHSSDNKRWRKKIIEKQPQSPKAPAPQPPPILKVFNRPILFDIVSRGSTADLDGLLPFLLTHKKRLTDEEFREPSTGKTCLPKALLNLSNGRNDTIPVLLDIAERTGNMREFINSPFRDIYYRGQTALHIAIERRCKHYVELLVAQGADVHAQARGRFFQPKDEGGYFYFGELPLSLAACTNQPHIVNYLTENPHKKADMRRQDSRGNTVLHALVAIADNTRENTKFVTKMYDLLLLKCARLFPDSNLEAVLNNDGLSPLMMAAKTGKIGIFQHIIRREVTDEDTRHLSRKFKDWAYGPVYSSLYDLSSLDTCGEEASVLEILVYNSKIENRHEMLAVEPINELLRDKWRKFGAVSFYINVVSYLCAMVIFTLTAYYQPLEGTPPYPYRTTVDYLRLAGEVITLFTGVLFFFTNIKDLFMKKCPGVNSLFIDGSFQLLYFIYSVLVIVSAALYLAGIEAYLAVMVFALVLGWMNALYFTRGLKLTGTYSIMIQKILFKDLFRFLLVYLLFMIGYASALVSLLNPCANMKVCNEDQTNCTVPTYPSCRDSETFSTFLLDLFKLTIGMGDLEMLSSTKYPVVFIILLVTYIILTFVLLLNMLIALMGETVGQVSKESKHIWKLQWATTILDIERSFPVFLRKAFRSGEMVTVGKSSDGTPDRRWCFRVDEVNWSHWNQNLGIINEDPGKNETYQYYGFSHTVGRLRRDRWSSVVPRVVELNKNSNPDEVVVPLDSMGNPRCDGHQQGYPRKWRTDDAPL

[5] = target: Transient receptor potential cation channel subfamily V member 1 (Homo sapiens, UniProt Q8NER1); assay: Agonist activity at human TRPV1 expressed in CHO cells assessed as increase in capsaicin-induced intracellular calcium level measured after 1 hr by FLIPR assay; type: cell-based
Transient receptor potential cation channel subfamily V member 1, sequence (Q8NER1 whole entry): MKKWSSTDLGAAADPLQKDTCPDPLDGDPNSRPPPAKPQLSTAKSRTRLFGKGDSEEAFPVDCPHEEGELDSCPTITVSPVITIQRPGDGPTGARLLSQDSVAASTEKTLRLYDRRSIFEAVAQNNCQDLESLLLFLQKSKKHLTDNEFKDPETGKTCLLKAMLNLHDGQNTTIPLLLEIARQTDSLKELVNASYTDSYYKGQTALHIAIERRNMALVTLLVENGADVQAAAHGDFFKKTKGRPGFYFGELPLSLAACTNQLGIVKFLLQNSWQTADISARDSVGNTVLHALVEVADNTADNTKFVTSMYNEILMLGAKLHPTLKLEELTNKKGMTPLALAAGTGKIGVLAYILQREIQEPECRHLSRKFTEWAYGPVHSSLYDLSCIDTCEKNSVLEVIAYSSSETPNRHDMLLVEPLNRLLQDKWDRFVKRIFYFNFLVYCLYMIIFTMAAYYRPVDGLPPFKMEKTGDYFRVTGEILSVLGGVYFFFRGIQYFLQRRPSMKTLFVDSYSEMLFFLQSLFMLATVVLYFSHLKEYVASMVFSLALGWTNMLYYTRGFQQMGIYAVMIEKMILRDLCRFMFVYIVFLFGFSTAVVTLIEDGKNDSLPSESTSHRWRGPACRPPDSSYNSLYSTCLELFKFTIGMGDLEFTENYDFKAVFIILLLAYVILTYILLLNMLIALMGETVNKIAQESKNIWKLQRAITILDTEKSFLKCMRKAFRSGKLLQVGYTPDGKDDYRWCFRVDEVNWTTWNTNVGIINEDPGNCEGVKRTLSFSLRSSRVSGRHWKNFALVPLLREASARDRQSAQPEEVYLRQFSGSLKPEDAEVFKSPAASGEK
Outline: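 CHO cells stably expressing hTRPV1, plated at 10,000/well 24 h before the assay. Loaded with calcium-6 dye plus 2.5 mM probenecid for 1 h at 37 °C and 1 h at rt. FLIPR dual-addition protocol; agonist potency derived as pEC50.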

[6] = target: Transient receptor potential cation channel subfamily M member 8 (Homo sapiens, UniProt Q7Z2W7); assay: Agonist activity at human TRPM8 expressed in HEK cells assessed as increase in menthol-induced intracellular calcium level measured after 1 hr by FLIPR assay; type: cell-based
Transient receptor potential cation channel subfamily M member 8, sequence (Q7Z2W7 whole entry): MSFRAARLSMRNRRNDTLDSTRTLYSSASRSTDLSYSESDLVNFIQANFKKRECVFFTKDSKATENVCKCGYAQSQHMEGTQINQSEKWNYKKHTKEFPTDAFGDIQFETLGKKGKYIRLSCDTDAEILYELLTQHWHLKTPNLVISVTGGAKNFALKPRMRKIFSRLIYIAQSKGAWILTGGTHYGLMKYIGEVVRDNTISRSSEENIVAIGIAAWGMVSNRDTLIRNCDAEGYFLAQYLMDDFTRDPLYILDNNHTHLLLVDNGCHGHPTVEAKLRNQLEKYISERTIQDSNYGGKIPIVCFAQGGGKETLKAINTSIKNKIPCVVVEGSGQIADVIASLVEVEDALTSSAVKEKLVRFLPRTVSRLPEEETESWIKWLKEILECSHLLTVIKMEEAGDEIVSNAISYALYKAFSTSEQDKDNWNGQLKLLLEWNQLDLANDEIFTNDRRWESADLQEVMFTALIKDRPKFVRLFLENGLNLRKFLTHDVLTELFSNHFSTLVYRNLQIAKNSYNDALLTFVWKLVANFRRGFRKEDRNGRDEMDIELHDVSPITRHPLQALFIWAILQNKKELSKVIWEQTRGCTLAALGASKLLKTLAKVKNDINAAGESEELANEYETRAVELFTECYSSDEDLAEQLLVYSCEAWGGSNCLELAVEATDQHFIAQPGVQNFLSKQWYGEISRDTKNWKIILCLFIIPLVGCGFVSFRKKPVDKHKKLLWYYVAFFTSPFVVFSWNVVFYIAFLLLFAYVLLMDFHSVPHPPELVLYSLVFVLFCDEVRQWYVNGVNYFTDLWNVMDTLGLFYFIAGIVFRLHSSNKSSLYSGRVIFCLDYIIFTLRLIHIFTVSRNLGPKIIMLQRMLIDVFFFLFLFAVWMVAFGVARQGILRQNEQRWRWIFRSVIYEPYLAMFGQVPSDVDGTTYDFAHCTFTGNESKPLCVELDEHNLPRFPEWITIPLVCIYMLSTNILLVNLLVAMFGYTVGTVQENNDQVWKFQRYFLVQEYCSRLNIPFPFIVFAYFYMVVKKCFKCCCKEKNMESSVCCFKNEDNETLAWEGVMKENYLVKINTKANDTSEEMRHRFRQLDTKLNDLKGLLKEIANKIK
Outline: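 HEK cells with stable hTRPM8, 20,000/well on poly-D-lysine plates 24 h ahead. Loaded with calcium-6 dye and 2.5 mM probenecid, 1 h at 37 °C then 1 h at rt. First-addition calcium rise scaled to (−)menthol 100 μM final (100% control); pEC50 derived from the concentration–response. Final DMSO 0.5%; assay at rt.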

[7] = Efflux ratio of apparent permeability across basolateral to apical over apical to basolateral membrane in human Caco-2 cells incubated for 30 mins by LC-MS/MS analysis; type: ADME, cell-based
[8] = Apparent permeability across apical to basolateral membrane in human Caco-2 cells incubated for 30 mins by LC-MS/MS analysis; type: ADME, cell-based
[9] = target: T2, Transient receptor potential cation channel subfamily M member 5 (Mus musculus, UniProt Q9JJH7); assay: Agonist activity at mouse TRPM5 expressed in CHO-K1 cells maintained at 80 mV final holding potential by syncroPatch assay; type: cell-based; outline: as §1
T2 sequence (Q9JJH7 whole entry): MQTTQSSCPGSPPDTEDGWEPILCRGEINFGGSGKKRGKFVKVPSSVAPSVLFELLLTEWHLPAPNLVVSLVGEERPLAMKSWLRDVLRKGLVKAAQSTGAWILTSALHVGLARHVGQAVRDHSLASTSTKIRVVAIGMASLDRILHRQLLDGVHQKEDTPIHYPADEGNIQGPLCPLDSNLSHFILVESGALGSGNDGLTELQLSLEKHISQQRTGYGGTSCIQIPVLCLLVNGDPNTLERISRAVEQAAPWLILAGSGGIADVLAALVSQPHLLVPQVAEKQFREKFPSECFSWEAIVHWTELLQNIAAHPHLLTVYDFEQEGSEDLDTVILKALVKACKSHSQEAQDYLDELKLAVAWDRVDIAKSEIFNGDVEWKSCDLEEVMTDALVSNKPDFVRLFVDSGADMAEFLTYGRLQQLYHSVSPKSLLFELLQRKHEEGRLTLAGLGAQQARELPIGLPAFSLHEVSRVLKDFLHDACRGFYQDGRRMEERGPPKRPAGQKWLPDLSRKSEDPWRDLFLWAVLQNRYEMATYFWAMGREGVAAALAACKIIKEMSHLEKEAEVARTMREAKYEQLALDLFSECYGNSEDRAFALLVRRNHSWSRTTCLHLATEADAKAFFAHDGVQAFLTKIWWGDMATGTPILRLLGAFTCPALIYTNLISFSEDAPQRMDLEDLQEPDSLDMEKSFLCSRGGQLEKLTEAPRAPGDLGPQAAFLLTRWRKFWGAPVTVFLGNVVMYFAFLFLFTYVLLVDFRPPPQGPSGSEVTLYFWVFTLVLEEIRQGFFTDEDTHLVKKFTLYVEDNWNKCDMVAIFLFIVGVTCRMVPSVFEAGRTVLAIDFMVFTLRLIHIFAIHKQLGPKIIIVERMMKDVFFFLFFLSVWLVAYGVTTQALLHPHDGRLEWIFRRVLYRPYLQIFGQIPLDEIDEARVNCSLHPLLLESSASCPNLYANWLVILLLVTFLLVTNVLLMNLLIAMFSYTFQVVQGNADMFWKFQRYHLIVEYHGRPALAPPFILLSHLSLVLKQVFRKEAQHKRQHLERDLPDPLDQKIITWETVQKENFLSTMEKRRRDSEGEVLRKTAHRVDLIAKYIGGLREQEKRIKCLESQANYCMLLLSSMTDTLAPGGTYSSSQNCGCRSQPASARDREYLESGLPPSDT

[10] = Intrinsic clearance in human liver microsomes assessed per mg protein incubated up to 30 mins in presence of NADPH by LC-MS/MS analysis; type: ADME, Microsome
[11] = Intrinsic clearance in mouse liver microsomes assessed per mg protein incubated up to 30 mins in presence of NADPH by LC-MS/MS analysis; type: ADME, Microsome
[12] = Solubility of the compound in phospahte-buffered saline buffer at pH 7.4 incubated for 2 hrs by HPLC/UV analysis; type: physicochemical; conditions: phosphate-buffered saline
[13] = target: Transient receptor potential cation channel subfamily M member 4 (Homo sapiens, UniProt Q8TD43); assay: Agonist activity at human TRPM4 expressed in CHO cells assessed as change in membrane potential by FLIPR assay

pEC50 [1] | pEC50 [2] | pEC50 [3] | pEC50 [4] | pEC50 [5] | pEC50 [6] | efflux ratio at 0.5 h [7] | Papp A→B at 0.5 h [8] [×10⁻⁶ cm/s] | pEC50 [9] | microsomal CLint [10] [µL/min/mg] | microsomal CLint [11] [µL/min/mg] | solubility at 2 h [12] [µM] | Compound | pEC50 [13]
5.33 | 5.22 | – | – | – | – | – | – | – | – | – | – | Cn1c(Cl)cnc1CNc1ccc(Cl)cc1F | –
6.48 | – | < 4.80 | < 4.80 | < 4.80 | < 4.80 | 1.03 | 21.9 | 6.50 | 109 | 446 | 215 (≈ 59.9 µg/mL) | Cn1c(Cl)cnc1CNc1ccc2sncc2c1 | < 4.20
